# Screening results from PubChem.
# Only some compounds are listed: those with a hit (about 3.1% of all), similar ones and a draw of the others.
# Ecoli rRNA inh: reduced GFP signal of wild-type E. coli, primary screen, bacterial rRNA inhibitor project, GFP/RFP fluorescence, OD600, single point; E. coli WT GFP vs humanized-ribosome RFP mutants, 24 h; hits give low values; DMSO median 0, no signal -100; GFP signal change (wild-type ribosome), % (test concentration not listed); hit rate 1.6% among 350,000; AID 720706, 2013;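 active means significant combined selectivity score with lowered wild-type GFP, culture density cut under 30%, mutant RFP and density less affected; inactive means any of these conditions unmet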
# F508del corr: F508del CFTR correction, initial screen, CFBE line, single point. CFBE cells, YFP halide quenching; stimulated with forskolin plus potentiator P3; % fluorescence drop versus neutral controls. AID 720511, 2013. activity (quench increase), % at 7.58 µM. hit rate 0.36% among 350,000;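 active means mean added fluorescence quench of at least 8% versus neutral control, with both replicates also reaching 8%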;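 further: cells transiently co-express mutant CFTR-F508del with the halide-sensitive YFP; corrector assay measuring rescue of mutant channel to the surface after 24 h compound exposure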
# S100A4 MyoIIA: inhibitors of S100A4-myosin IIA peptide binding, primary screen, biochemical, fluorescence polarization, TAMRA-MyoIIA peptide; inhibition, % at 10.7 µM; Protein S100-A4 (Homo sapiens), P26447; hit rate 0.14% among 360,000;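 active means mean inhibition of at least 70% across replicates, with every replicate also reaching that level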
# Target sequence (P26447 whole entry, looked up): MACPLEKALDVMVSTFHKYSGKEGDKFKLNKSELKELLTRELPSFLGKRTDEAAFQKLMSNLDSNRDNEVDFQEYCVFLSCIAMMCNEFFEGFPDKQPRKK
#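 Assay system: human S100A4 monomer with TAMRA-labelled myosin IIA peptide / Buffer or medium: Calcium-containing HEPES buffer, pH 7.2 / Reagent: TAMRA-labelled myosin IIA heavy-chain peptide probe, 5 nM / Compound: one dose per compound / Timing: polarization read 5 min after assay mix addition, stable 5–60 min / Benchmarks: neutral control DMSO, positive control TFP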
# ERAP1 inh: human ERAP1 aminopeptidase inhibitors, primary screen, biochemical, single point, plate reader; AID 652197, 2013; hit rate 0.15% among 340,000; recombinant ERAP1, Leu-AMC fluorescence, 60 min; inhibition, % at 10.7 µM;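 active means mean replicate inhibition of at least 30%, or all replicates individually reaching that 30% level; inactive means mean below 30% and not every replicate reaching it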;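 further: 0% = neutral control wells and 100% = L-leucinethiol positive control wells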
# SIRT5 block: SIRT5 desuccinylase inhibitors, primary screen, biochemical, fluorescence imaging, single point, set 5; NAD-dependent protein deacylase sirtuin-5, mitochondrial (Homo sapiens), Q9NXA8; AID 652115, 2013; hit rate 1.1% among 330,000; inhibition, % at 15 µM; Purified SirT5, succinyl-peptide AMC, trypsin-coupled fluorescence; in the data active means inhibition above about 15%
# Target sequence (Q9NXA8 whole entry, looked up): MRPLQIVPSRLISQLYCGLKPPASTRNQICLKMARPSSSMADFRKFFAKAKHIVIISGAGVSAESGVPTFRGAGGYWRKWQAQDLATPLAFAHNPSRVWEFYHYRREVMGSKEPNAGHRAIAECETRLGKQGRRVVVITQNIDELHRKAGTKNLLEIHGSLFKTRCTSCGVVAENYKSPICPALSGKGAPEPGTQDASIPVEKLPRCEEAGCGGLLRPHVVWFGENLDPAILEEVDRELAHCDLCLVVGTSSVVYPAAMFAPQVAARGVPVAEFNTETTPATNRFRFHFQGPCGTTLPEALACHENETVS
# * marks the source's active call; other numbers are inactive results; . = no result shown.
SMILES,Ecoli rRNA inh,F508del corr,S100A4 MyoIIA,ERAP1 inh,SIRT5 block
O=C(Cc1ccccc1)N1CCCCN2[C@H](C1)[C@H](c1ccc(C#Cc3ccccc3)cc1)[C@@H]2CO,2,-1,1,-1,-2
CC(=O)N1[C@@H]2c3ccc(-c4cccc(C(=O)N(C)C)c4)c(=O)n3C[C@H]1[C@H](CO)[C@H]2C(=O)O,0,-4,3,-2,-38
CCCCn1nnnc1C(CCSC)N1CCC(n2c(=O)[nH]c3ccccc32)CC1 (stereo not drawn),-3,5,-2,1,-2
CS(=O)(=O)c1ccc(C2=C(CNC(=O)c3cccs3)[C@H]3CC[C@@H](C2)N3CCOc2ccccc2)cc1,3,-1,-5,10,30*
COc1ccc(-c2ccc3n(c2=O)C[C@@H]2[C@@H](CO)[C@H](C(=O)O)[C@H]3N2C(=O)c2ccccc2F)cc1,2,.,-31,-1,-67
O=C1NC(=O)N(Cc2ccc(F)cc2)C(=O)/C1=C\c1ccc([N+](=O)[O-])s1,-22,0,-45,0,28*
COc1ccc(CN2C(=O)NC(=O)/C(=C/c3ccc([N+](=O)[O-])s3)C2=O)cc1,-48,0,-23,0,41*
COC(=O)[C@@H]1[C@@H](CO)[C@@H]2Cn3c(ccc(C4=CCCC4)c3=O)[C@H]1N2C(=O)CC1CC1,2,0,-2,3,-7
CCCCn1nnnc1C(C1CC1)N1CCC(n2c(=O)[nH]c3ccccc32)CC1 (stereo not drawn),-20*,3,-1,.,1
C[C@]12CCC3C(CC[C@H]4C[C@@H](O)CC[C@]34C)C1C[C@@H](O)C2=O (stereo partly drawn),-23*,3,-6,-3,.
COc1ccc(CN2C(=O)NC(=O)/C(=C\c3ccco3)C2=O)cc1,18,1,-20,1,14
C#CC1(O)C=CC2C3CCC4=CC(=O)CCC4C3CCC21CC (stereo not drawn),-20*,3,-3,-3,-3
CC1CCCN(c2ccc(C(=O)N3CCC4(CC3)OCCO4)cc2[N+](=O)[O-])C1 (stereo not drawn),-30*,-1,5,-2,3
O=C1NC(=O)N(Cc2ccc(F)cc2)C(=O)/C1=C\c1ccc(N2CCCC2)cc1,-22,-3,0,-2,0
CCN(CC)P(c1n(C)cc[n+]1C)N(CC)CC,20,0,5,103*,.
CN1CC(C(=O)c2ccc(Cl)cc2)C(c2ccccc2)C1 (stereo not drawn),-2,-1,0,-6,27*
COc1ccc(-c2ccc([C@H]3[C@@H](CO)N4CCCCN(C(=O)Cc5ccncc5)C[C@H]34)cc2)cc1,2,-1,-2,-1,3
C[C@]12CCC3[C@@H](CC[C@H]4C[C@@H](O)CC[C@]34C)C1CCC2=O (stereo partly drawn),-19,-5,-2,0,-1
Cc1nn(Cc2ccccc2)c(C)c1C(=O)OCC(=O)Nc1cccc(S(N)(=O)=O)c1,-22*,4,-4,3,-1
CC=Cc1ccc2n(c1=O)C[C@H]1[C@H](CO)[C@@H](C(=O)OC)[C@@H]2N1C(=O)CC (mixture of isomers),1,.,9,-4,-8
O=C(Cc1cccnc1)N1CCCCN2[C@H](CO)[C@@H](c3ccc(C#CC4CCCC4)cc3)[C@H]2C1,-60,-1,5,-1,-1
C[C@]12CCC3C(CC[C@H]4C[C@@H](O)CC[C@]34C)C1C[C@@H](Br)[C@@H]2O (stereo partly drawn),2,0,0,0,23*
C[C@]12CCC3C(CC[C@H]4C[C@@H](O)CC[C@]34C)C1C[C@@H](N)[C@@H]2O (stereo partly drawn),.,4,0,2,0
Oc1ccc(/C=N/NP(=S)(c2ccccc2)c2ccccc2)cc1O,-21*,.,-3,-3,-6
